Activity calls are given as the source filed them. No cut-off for these calls is given here.
Columns and labels:
[1] = molecular target: T1, Dual specificity protein kinase TTK (Homo sapiens, UniProt P33981); experiment: Inhibition of Kinase Tracer 236 binding to recombinant human full-length GST-tagged TTk expressed in baculovirus expression system measured after 1 hr by LanthaScreen Eu--kinase binding assay
T1 sequence (P33981 whole entry): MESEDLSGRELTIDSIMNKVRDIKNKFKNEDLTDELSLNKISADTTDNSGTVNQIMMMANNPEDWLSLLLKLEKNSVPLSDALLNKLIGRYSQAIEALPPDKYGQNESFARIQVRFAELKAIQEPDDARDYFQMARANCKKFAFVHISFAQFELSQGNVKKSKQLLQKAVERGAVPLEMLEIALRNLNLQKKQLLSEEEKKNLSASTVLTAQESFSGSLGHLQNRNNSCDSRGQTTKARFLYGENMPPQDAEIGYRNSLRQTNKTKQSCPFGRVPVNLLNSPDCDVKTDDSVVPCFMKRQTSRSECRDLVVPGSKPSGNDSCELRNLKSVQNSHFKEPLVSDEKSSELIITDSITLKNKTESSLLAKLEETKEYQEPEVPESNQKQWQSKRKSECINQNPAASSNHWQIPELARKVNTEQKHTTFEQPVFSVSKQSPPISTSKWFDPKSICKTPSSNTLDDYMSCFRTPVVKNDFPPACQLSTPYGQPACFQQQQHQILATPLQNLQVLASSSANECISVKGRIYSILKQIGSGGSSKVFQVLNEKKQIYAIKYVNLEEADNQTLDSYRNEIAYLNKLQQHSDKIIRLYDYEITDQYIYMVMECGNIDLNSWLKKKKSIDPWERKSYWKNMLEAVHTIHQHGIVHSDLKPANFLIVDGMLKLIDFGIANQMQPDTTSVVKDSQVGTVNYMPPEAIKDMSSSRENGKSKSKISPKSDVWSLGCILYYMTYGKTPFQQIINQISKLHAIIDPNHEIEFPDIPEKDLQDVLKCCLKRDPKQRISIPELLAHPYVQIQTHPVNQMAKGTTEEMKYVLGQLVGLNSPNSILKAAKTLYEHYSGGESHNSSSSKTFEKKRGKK

[2] = molecular target: Mitogen-activated protein kinase 8 (Homo sapiens, UniProt P45983); experiment: Inhibition of recombinant human full length His-tagged JNK1 expressed in baculovirus expression system by Z'-LYTE assay
[3] = molecular target: Leucine-rich repeat serine/threonine-protein kinase 2 (Homo sapiens, UniProt Q5S007); experiment: Inhibition of recombinant human GST-tagged LRRK2 catalytic domain (970 to 2527 residues) expressed in baculovirus expression system using LRRKtide as substrate measured after 1 hr by Alexa fluor-647 ADP tracer-based ADAPTA assay
[4] = molecular target: T2, Dual specificity tyrosine-phosphorylation-regulated kinase 3 (Homo sapiens) (UniProt O43781); experiment: Inhibition of recombinant human full length GST-tagged DYRK3 expressed in baculovirus expression system at 3 uM by Z'-LYTE assay relative to control
T2 sequence (whole entry): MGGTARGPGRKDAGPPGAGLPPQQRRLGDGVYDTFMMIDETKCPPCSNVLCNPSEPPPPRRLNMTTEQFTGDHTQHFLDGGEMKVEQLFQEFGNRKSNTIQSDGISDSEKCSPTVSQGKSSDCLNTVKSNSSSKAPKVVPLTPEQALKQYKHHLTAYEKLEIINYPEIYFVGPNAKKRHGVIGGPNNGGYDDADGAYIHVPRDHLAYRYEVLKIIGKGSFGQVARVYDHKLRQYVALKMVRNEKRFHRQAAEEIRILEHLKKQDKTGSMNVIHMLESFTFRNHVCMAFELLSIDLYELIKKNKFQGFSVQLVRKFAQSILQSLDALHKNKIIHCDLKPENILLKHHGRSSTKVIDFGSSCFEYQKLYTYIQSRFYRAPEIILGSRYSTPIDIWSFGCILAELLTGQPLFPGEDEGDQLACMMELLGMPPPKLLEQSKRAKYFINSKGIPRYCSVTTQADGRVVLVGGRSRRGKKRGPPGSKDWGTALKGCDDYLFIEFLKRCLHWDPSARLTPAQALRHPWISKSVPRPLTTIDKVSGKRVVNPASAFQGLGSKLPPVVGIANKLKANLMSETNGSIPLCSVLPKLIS
In short: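 Kinase selectivity panel: single-point assessment at 3 µM, n=1.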

[5] = molecular target: Dual specificity protein kinase CLK2 (Homo sapiens, UniProt P49760); experiment: Inhibition of recombinant human GST-tagged CLK2 catalytic domain (137 to 498 residues) expressed in baculovirus expression system by Z'-LYTE assay
[6] = molecular target: Leukocyte tyrosine kinase receptor (Homo sapiens, UniProt P29376); experiment: Inhibition of recombinant human GST-tagged LTK cytoplasmic domain (450 to 864 residues) expressed in baculovirus expression system by Z'-LYTE assay
[7] = Metabolic stability in human liver S9 fraction assessed as parent compound remaining after 60 mins; type: ADME, subcellular; conditions: read-out: Stability
[8] = Cmax in rat at 10 mg/kg, po; type: ADME, organism-based; parameters: dose 10 mg/kg, route oral; conditions: in vivo
In short: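 Rat oral PK at 10 mg/kg. Compound is given as a solution in CMCT (0.5% CMC/0.25% tween-80) or formulated in 5% TPGS, 10% captisol, 50 mM citrate buffer. Cmax and AUC are recorded.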

CAL-51 [9] = experiment: Antitumor activity against human CAL51 cells xenografted in CB17 SCID mouse assessed as tumor growth inhibition at 60 mg/kg, po administered every seven days for 16 days and measured twice per week up to 31 days by caliper method relative to control; type: functional; conditions: CAL-51, po, read-out: TGI
In short: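 Female CB17 SCID mice, 6-8 weeks old, inoculated subcutaneously with 2×10^6 CAL-51 cells. Oral dosing once weekly (QW) at 30-120 mg/kg, or 30 mg/kg BID QW, for 16 days, against vehicle control. Tumour long and short axes measured twice weekly by digital caliper; volume = width² × length/2. Values are TGI; data are mean ± SEM.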

[10] = Toxicity in CB17 SCID mouse xenografted with human CAL51 cells assessed as loss of body weight at 30 mg/kg, po […] for 16 days and measured up to 31 days; type: organism-based; conditions: in vivo
In short: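 Female CB17 SCID mice bearing subcutaneous CAL-51 xenografts (2×10^6 cells). Oral dosing once weekly at 30-120 mg/kg, or 30 mg/kg BID once weekly, for 16 days. Body weight loss tracked alongside tumour measurements, against vehicle.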

Mus musculus = experiment: Inhibition of mitosis in human CAL51 cells xenografted in CB17 SCID mouse assessed reduction in pHH3 ser10 level at 30 mg/kg, po administered as single dose measured up to 48 hrs by MSD electrochemiluminescent immunoassay; type: functional, organism-based
In short: (§1)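 CB17 SCID mice bearing CAL-51 tumours of 300-500 mm3 given compound orally. At preset time points the mice were euthanised and the tumours dissected and snap-frozen in liquid nitrogen. pHH3 Ser10 or cleaved caspase measured by MSD electrochemiluminescent immunoassay kit. Data are mean ± SEM.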

CAL-51 [11] = experiment: Induction of apoptosis in human CAL51 cells xenografted in CB17 SCID mouse assessed as activation of cleaved caspase-3 at 10 mg/kg, po measured after 1 to 48 hrs by MSD electrochemiluminescent immunoassay relative to control; type: functional; in short: as §1

Chain of Leucine-rich repeat serine/threonine-protein kinase 2 (Q5S007 whole entry, the tested form may be a part): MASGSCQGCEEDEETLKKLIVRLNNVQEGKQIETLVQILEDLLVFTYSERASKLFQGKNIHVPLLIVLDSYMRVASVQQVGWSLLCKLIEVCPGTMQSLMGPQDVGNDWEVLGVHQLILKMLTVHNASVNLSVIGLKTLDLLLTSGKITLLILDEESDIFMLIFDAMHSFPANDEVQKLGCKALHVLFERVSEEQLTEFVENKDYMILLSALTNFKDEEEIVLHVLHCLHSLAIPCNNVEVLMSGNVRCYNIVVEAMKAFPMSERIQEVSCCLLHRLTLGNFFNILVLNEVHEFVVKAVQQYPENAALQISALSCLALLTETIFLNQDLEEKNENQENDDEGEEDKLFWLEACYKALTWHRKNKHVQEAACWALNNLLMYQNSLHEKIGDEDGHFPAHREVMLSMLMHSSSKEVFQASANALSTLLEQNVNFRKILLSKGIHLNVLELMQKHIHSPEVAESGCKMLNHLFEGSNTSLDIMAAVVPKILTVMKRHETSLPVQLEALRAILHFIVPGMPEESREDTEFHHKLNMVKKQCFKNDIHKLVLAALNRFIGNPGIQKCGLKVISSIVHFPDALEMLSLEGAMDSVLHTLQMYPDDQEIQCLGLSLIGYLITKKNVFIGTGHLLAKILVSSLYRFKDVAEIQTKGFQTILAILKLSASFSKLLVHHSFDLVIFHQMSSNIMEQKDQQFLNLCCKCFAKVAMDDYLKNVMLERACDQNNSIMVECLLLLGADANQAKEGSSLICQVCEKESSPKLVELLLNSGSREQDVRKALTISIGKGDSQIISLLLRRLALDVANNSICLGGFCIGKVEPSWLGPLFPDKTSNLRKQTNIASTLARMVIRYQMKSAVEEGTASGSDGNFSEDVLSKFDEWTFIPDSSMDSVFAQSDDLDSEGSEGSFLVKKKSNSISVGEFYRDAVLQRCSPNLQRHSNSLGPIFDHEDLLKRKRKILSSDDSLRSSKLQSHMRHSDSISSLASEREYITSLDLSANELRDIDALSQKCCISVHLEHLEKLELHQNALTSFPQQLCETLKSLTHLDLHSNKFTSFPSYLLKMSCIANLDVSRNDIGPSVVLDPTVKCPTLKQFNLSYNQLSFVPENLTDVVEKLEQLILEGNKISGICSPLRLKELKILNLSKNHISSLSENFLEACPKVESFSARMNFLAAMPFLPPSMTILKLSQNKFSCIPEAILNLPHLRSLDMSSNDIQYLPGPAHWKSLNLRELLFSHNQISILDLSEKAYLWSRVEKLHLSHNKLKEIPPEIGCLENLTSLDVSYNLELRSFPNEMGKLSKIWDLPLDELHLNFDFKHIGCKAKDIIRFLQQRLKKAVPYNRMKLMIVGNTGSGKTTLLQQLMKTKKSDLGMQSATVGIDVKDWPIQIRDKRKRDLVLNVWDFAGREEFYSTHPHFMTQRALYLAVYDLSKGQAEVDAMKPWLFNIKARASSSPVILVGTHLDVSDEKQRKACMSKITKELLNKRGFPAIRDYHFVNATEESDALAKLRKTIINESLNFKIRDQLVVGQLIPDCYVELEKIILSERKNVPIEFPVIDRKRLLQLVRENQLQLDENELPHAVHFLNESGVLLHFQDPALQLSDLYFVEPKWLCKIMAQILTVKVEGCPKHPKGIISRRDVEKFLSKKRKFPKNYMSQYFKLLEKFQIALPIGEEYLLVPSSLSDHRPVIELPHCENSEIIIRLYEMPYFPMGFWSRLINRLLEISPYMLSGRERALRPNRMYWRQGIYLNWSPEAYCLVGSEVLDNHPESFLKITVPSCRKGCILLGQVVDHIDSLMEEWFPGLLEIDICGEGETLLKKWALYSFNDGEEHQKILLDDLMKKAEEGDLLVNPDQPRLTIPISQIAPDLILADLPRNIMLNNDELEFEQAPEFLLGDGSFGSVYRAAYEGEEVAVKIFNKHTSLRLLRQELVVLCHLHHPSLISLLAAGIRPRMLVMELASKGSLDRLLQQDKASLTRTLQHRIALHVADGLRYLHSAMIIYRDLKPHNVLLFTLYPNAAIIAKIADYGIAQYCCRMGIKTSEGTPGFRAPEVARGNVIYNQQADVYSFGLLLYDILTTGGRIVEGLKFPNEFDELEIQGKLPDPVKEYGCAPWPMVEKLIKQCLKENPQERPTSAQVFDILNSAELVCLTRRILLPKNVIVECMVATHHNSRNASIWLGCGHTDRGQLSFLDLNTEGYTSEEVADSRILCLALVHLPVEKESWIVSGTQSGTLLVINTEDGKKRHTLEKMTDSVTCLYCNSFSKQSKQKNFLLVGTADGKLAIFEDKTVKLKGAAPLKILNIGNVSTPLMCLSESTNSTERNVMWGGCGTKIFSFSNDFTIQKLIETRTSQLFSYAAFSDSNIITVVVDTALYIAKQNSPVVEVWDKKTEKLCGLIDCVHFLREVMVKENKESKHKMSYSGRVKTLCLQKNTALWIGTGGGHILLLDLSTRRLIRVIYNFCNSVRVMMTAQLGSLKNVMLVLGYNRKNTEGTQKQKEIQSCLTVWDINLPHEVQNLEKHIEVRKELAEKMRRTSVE
Chain of Leukocyte tyrosine kinase receptor (P29376 whole entry, the tested form may be a part): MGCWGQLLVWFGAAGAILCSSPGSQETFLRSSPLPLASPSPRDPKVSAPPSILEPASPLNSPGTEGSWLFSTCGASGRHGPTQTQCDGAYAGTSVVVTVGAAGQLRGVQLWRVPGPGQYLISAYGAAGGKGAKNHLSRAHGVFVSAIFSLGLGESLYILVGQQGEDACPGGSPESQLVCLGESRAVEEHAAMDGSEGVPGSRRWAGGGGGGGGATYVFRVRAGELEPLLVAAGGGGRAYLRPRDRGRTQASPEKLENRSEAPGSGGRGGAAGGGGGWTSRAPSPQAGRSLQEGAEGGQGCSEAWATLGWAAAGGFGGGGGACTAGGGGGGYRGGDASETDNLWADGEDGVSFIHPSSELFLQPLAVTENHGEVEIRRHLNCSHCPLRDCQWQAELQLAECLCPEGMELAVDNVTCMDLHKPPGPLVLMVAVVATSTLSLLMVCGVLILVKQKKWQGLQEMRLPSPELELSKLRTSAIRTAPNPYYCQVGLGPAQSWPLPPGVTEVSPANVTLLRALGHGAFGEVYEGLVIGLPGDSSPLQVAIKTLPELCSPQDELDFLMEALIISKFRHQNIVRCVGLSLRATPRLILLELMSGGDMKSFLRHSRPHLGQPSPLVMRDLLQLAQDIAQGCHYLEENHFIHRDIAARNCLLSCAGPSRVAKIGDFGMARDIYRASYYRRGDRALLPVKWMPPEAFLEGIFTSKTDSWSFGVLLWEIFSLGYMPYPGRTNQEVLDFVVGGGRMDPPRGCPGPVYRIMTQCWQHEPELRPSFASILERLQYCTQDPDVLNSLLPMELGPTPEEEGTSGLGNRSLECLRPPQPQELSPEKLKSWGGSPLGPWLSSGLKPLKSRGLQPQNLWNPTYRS
Chain of Dual specificity protein kinase CLK2 (P49760 whole entry, the tested form may be a part): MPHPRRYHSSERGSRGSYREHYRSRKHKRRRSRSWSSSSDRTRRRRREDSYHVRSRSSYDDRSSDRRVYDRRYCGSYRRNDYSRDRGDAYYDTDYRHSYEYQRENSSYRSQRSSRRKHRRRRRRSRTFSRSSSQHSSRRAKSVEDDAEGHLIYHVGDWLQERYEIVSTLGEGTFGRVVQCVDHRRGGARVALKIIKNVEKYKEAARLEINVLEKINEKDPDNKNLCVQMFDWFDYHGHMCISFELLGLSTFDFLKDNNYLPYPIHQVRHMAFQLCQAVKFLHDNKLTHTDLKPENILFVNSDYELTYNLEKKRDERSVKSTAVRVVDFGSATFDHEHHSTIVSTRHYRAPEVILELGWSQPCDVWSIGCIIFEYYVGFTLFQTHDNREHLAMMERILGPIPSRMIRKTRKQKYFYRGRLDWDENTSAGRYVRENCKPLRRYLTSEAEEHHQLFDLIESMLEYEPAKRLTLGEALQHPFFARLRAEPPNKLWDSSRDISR
Chain of Mitogen-activated protein kinase 8 (P45983 whole entry, the tested form may be a part): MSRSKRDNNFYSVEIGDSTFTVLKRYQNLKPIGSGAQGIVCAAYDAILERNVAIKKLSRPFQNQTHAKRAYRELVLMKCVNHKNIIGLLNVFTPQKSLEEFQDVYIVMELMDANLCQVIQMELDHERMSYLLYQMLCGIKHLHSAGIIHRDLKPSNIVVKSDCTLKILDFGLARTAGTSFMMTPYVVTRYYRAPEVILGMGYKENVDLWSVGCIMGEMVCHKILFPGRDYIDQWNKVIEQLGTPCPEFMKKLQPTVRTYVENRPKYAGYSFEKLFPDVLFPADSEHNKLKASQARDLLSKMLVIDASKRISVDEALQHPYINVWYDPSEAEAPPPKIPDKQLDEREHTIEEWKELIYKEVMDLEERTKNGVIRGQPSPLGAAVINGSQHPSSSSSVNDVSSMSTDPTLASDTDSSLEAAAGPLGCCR

Structure (SMILES): C[C@@H](Oc1cc(C(=O)N(C)C)ccc1Nc1nc(O[C@H]2CC[C@@](C)(O)CC2)c2c(Cl)c[nH]c2n1)C(F)(F)F
- IC50 [1]: 0.7 nM
- IC50 [2]: 0.032 nM
- IC50 [3]: 0.001 nM
- inhibition [4]: > 80%
- IC50 [5]: 0.261 nM
- IC50 [6]: 0.567 nM
- remaining at 1 h [7]: 65%
- Cmax [8]: 4.35 µM
- inhibition in vivo at 60 mg/kg (CAL-51 [9]): 65%
- Activity [10]: Non-Toxic
- inhibition (Mus musculus): Active
- Activity (CAL-51 [11]): 159%
